For series [1], the system named is zebrafish. The conditions noted are these: in vivo; cited from earlier work.
The target in series [2] is α-chymotrypsin (Bos taurus, UniProt P00766). Briefly: Chymotrypsin inhibition assay. It counts as biochemical. The procedure, abridged: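 α-Chymotrypsin, added as a 10 U/mL solution in kit assay buffer, was preincubated with test compound from a DMSO dilution series (10 μM to 1 nM) for 15 min at room temperature. A reference micropeptin served as positive control. A working reagent of 1% substrate in assay buffer was added, and fluorescence (ex/em 485/530 nm) was read every 30 s for 30 min. IC50 was calculated from the data.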

Series [3] addresses T1, human neutrophil elastase (Homo sapiens, UniProt P08246).
T1 sequence (P08246 30-267): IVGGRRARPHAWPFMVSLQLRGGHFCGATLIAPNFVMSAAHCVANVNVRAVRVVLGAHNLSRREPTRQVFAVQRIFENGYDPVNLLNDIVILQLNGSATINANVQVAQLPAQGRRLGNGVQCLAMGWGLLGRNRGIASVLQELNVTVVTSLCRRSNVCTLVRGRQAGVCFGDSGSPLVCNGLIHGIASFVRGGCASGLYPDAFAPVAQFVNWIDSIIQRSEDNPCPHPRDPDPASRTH
Briefly: Neutrophil elastase inhibition assay. It counts as biochemical. The conditions noted are these: dilution series 10 μM to 1 nM; general statement covering both protease assays.

Series [4] has as its system chymotrypsin. The conditions noted are these: read-out: IC50, chymotrypsin inhibition; literature value; cited from earlier work.

In the case of `CCCCCC(=O)N[C@@H](CC(=O)O)C(=O)N[C@H]1C(=O)N[C@@H](CCCN=C(N)N)C(=O)NC2CCC(O)N(C2=O)[C@@H]([C@H](C)CC)C(=O)N(C)[C@@H](Cc2ccc(O)cc2)C(=O)N[C@@H]([C@@H](C)CC)C(=O)O[C@@H]1C` (some centres unmarked) [micropeptin K139], the “share of the overall mortality attributed to the compound” value in series [1] is listed as 52%.

As for Micropeptin 982 (L-Ser) [Compound 2], the “chymotrypsin inhibitory activity (in words)” value in series [2] (dilution series 10 μM to 1 nM) is “no inhibition was observed”. In addition, the “inhibitory activity (in words), neutrophil elastase” value in series [3] is recorded as “lacked any inhibitory activity”. Regarding Micropeptin 996 (D-Gln) [Compound 4], the “chymotrypsin inhibition (in words)” value in series [2] (up to a concentration of 10 μM) is listed as “not active”.

A word on the IC50: it is the point on the concentration scale where inhibition reaches its midpoint. As to Microviridin 1777, the IC50 in series [4] is 100 nM.

The record behind these values is PMC12418302 (Journal of Natural Products, 2025).
